In ChEMBL document CHEMBL3259746, “Identification of [1,2,3]triazolo[4,5-d]pyrimidin-7(6H)-ones as novel inhibitors of Chikungunya virus replication” (J Med Chem, 2014):

Tests used:
Chikungunya virus [1] = assay: Antiviral activity against Chikungunya virus Indian Ocean strain 899 infected in African green monkey Vero cells assessed as inhibition of virus-induced cytopathic effect after 7 days by MTS/PMS method; assay type: functional, cell-based; details: Indian Ocean strain 899, Vero, 168 h
[2] = Cytotoxicity against non-infected African green monkey Vero cells after 7 days by MTS/PMS method; assay type: cell-based; details: chlorocebus sabaeus
Chikungunya virus [3] = assay: Antiviral activity against Chikungunya virus LR2006-OPY1 infected in African green monkey Vero E6 cells assessed as reduction in virus yield after 2 days by real time RT-PCR analysis; assay type: functional, cell-based; details: 48 h
Chikungunya virus [4] = assay: Antiviral activity against Chikungunya virus Venturini infected in African green monkey Vero E6 cells assessed as reduction in virus yield after 2 days by real time RT-PCR analysis; assay type: functional, cell-based; details: 48 h
Chikungunya virus [5] = assay: Antiviral activity against Chikungunya virus Congo 95 infected in African green monkey Vero E6 cells assessed as reduction in virus yield after 2 days by real time RT-PCR analysis; assay type: functional, cell-based; details: Congo 95, Vero, 48 h
Chikungunya virus [6] = assay: Antiviral activity against Chikungunya virus St. Martin infected in African green monkey Vero E6 cells assessed as reduction in virus yield after 2 days by real time RT-PCR analysis; assay type: functional, cell-based; details: 48 h
Semliki Forest virus = assay: Antiviral activity against Semliki forest virus Vietnam infected in African green monkey Vero E6 cells assessed as reduction in virus yield after 2 days by real time RT-PCR analysis; assay type: functional, organism-based; details: 48 h
Sindbis virus = assay: Antiviral activity against Sindbis virus HRsp infected in African green monkey Vero E6 cells assessed as reduction in virus yield after 2 days by real time RT-PCR analysis; assay type: functional, organism-based; details: 48 h
[7] = Cytotoxicity against non-infected African green monkey Vero E6 cells up to 300 uM after 2 days; assay type: cell-based; details: chlorocebus sabaeus, 48 h
How it was run: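 Uninfected Vero E6 cells were tested up to 300 μM under the same settings as the 2-day virus-yield assay: 5 × 10⁴ cells/well, 2.5% FCS medium, and 2-fold dilutions in triplicate.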

[8] = Selectivity index, ratio of CC50 for African green monkey Vero cells to EC50 for Chikungunya virus Indian Ocean strain 899 infected in African green monkey Vero cells; assay type: toxicity, cell-based; details: read-out: Ratio CC50/EC50

Row | SMILES | EC50 (Chikungunya virus [1]) | EC90 (Chikungunya virus [1]) | CC50 at 168 h [2] | also measured
1 | CC(C)Oc1cccc(-n2nnc3c(=O)[nH]c(-c4ccccc4)nc32)c1 | 204 µM | > 360 µM | 277 µM | 
2 | Cc1nc2c(nnn2Cc2cccc(OC(C)C)c2)c(=O)[nH]1 | 167 µM | 232 µM | > 872 µM | 
3 | CC(=O)c1cccc(-n2nnc3c(N)nc(C)nc32)c1 | 225 µM | 309 µM | > 746 µM | 
4 | Cc1nc2c(nnn2-c2cccc(OC(C)C)c2)c(=O)[nH]1 | 12 µM | 156 µM | > 704 µM | 
5 | Cc1nc2c(nnn2-c2cccc(Cl)c2)c(=O)[nH]1 | 32 µM | 235 µM | > 764 µM | 
6 | CCCOc1ccc(-n2nnc3c(=O)[nH]c(C)nc32)cc1 | 169 µM | > 701 µM | 594 µM | 
7 | CC(=O)c1cccc(-n2nnc3c(Cl)nc(C)nc32)c1 | > 174 µM | > 174 µM | > 174 µM | 
8 | CC(C)Oc1cccc(-n2nnc3c(=O)[nH]c(-c4ccncc4)nc32)c1 | 75 µM | > 144 µM | 82 µM | 
9 | COc1nc(C)nc2c1nnn2-c1cccc(C(C)=O)c1 | > 441 µM | > 441 µM | 495 µM | 
10 | CCc1nc2c(nnn2-c2cccc(OC(C)C)c2)c(=O)[nH]1 | 3 µM | 18 µM | > 668 µM | EC50 (Chikungunya virus [3]): 2.6 µM; EC50 (Chikungunya virus [4]): 1.4 µM; EC50 (Chikungunya virus [5]): 0.75 µM; EC50 (Chikungunya virus [6]): 2.9 µM; EC50 (Semliki Forest virus): 219 µM; EC50 (Sindbis virus): 69 µM; Activity [7]: Non-toxic; selectivity ratio [8]: > 222
11 | CCCc1nc2c(nnn2-c2cccc(OC(C)C)c2)c(=O)[nH]1 | > 399 µM | > 399 µM | > 638 µM | 
12 | CC(=O)Nc1cccc(-n2nnc3c(=O)[nH]c(C)nc32)c1 | 318 µM | 425 µM | 206 µM | 
13 | Cc1nc2c(nnn2-c2cccc(C#N)c2)c(=O)[nH]1 | 131 µM | 187 µM | > 793 µM | 
14 | Cc1nc2c(nnn2-c2cccc(C(=O)O)c2)c(=O)[nH]1 | > 399 µM | > 399 µM | > 638 µM | 
15 | CC(C)Oc1cccc(-n2nnc3c(=O)[nH]c(C(F)(F)F)nc32)c1 | 68 µM | > 147 µM | 104 µM | 
16 | CNc1nc(C)nc2c1nnn2-c1cccc(C(C)=O)c1 | > 443 µM | > 443 µM | 514 µM | 

Row | SMILES | EC50 (Chikungunya virus [1]) | EC90 (Chikungunya virus [1]) | CC50 at 168 h [2] | also measured
17 | CC(=O)c1cccc(-n2c(C)nc3c(=O)[nH]c(C)nc32)c1 | > 440 µM | > 440 µM | > 703 µM | 
18 | COc1ccccc1-n1nnc2c(=O)[nH]c(C)nc21 | 348 µM | 460 µM | > 777 µM | 
19 | CC(=O)c1cccc(-n2nnc3c(=O)n(C)c(C)nc32)c1 | > 441 µM | > 441 µM | > 706 µM | 
20 | CC(=O)c1cccc(-n2nnc3c(=O)[nH]c(C)nc32)c1 | 19 µM | 38 µM | > 743 µM | EC50 (Chikungunya virus [3]): 25 µM; EC50 (Chikungunya virus [4]): 26 µM; EC50 (Chikungunya virus [5]): 6.4 µM; EC50 (Chikungunya virus [6]): 24 µM; EC50 (Semliki Forest virus): > 464 µM; EC50 (Sindbis virus): > 464 µM; Activity [7]: Non-toxic
21 | CC(C)Oc1cccc(-n2nnc3c(=O)[nH]c(CC#N)nc32)c1 | 115 µM | 137 µM | 215 µM | 
22 | CC(C)Oc1cccc(-n2nnc3c(=O)[nH]c(=O)[nH]c32)c1 | > 435 µM | > 435 µM | > 696 µM | 
23 | Cc1nc2c(nnn2-c2ccc3c(c2)OCO3)c(=O)[nH]1 | > 461 µM | > 461 µM | > 737 µM | 
24 | CCN(CC)CCCC(C)Nc1ccnc2cc(Cl)ccc12 (centres undefined) [CHLOROQUINE] |  | 21 µM |  | 
25 | CC(=O)c1cccc(-n2nnc3c(=O)[nH]cnc32)c1 | > 490 µM | > 490 µM | > 784 µM | 
26 | CCOC(=O)c1cccc(-n2nnc3c(=O)[nH]c(C)nc32)c1 | 202 µM | 331 µM | 322 µM | 
27 | COc1cccc(-n2nnc3c(=O)[nH]c(C)nc32)c1 | 28 µM | 179 µM | > 777 µM | 
28 | CC(=O)c1ccc(-n2nnc3c(=O)[nH]c(C)nc32)cc1 | 326 µM | > 743 µM | > 743 µM | 
29 | Cc1nc2c(nnn2-c2cccc(C(=O)c3ccccc3)c2)c(=O)[nH]1 | 23 µM | 47 µM | > 604 µM | 
30 | Cc1nc2c(nnn2-c2cccc(N(C)C)c2)c(=O)[nH]1 | > 370 µM | > 370 µM | 538 µM | 
31 | CC(C)Oc1cccc(-n2nnc3c(=O)[nH]c(C(C)C)nc32)c1 | 280 µM | > 638 µM | > 638 µM | 
32 | CC(=O)c1cccc(-n2cnc3c(=O)[nH]c(C)nc32)c1 | 127 µM | 161 µM | 491 µM | 
